pIC50: −log10 of the molar value.
How the values were obtained:
NEDD8 activating enzyme = target: T1, NEDD8 activating enzyme (Homo sapiens, UniProt Q8TBC4); test: Inhibition of recombinant NAE (unknown origin) in presence of ATP at Km concentration by HTRF assay; format: protein-complex assay
T1 sequence (Q8TBC4 whole entry): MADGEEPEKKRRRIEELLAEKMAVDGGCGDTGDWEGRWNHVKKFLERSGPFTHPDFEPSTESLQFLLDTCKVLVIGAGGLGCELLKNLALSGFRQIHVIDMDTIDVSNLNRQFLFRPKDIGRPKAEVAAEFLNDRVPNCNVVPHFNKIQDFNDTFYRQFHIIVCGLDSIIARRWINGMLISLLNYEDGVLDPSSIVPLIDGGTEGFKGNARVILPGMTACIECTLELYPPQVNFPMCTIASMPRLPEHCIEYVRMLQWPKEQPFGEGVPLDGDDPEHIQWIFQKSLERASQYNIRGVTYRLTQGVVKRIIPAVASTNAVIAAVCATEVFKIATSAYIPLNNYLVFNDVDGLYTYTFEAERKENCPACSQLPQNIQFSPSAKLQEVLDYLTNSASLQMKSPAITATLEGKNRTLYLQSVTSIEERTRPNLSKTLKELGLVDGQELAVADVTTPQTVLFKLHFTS
T1 sequence (Q13564 whole entry): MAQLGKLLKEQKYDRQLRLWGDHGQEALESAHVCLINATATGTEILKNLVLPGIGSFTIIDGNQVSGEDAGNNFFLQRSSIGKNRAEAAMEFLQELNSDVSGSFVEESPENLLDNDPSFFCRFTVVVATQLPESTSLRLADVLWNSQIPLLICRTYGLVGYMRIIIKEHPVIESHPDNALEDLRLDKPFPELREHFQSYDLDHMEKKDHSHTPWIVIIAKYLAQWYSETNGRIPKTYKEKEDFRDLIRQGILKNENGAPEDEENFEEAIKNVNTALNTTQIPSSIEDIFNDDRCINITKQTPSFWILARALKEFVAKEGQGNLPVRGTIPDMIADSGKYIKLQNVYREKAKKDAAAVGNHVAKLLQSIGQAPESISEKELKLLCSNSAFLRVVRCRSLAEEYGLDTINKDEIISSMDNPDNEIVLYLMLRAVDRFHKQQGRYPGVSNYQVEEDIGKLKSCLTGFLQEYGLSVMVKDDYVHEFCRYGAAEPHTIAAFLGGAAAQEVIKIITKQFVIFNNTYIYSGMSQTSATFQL

[1] = Inhibition of recombinant UAE (unknown origin) in presence of ATP at Km concentration by HTRF assay; parameters: species or system Homo sapiens
SUMO-activating enzyme [2] = target: T2, SUMO-activating enzyme (Homo sapiens, UniProt Q9UBT2); test: Inhibition of SAE in human HCT116 cells assessed as reduction in redistribution of SUMO2/3 proteins from nucleus to cytosol incubated for 4 hrs by immunofluorescence assay; format: cell-based, HCT-116
T2 sequence (Q9UBE0 whole entry): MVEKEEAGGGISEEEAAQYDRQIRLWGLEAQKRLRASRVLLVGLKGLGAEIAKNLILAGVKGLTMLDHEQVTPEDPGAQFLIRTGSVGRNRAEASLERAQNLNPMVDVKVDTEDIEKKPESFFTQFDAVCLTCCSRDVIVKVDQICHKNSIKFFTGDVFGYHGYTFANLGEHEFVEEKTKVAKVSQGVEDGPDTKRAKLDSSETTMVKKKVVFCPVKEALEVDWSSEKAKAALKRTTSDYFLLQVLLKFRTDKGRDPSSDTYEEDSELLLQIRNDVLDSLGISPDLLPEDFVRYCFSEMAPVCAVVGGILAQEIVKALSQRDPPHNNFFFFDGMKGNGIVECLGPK
T2 sequence (Q9UBT2 whole entry): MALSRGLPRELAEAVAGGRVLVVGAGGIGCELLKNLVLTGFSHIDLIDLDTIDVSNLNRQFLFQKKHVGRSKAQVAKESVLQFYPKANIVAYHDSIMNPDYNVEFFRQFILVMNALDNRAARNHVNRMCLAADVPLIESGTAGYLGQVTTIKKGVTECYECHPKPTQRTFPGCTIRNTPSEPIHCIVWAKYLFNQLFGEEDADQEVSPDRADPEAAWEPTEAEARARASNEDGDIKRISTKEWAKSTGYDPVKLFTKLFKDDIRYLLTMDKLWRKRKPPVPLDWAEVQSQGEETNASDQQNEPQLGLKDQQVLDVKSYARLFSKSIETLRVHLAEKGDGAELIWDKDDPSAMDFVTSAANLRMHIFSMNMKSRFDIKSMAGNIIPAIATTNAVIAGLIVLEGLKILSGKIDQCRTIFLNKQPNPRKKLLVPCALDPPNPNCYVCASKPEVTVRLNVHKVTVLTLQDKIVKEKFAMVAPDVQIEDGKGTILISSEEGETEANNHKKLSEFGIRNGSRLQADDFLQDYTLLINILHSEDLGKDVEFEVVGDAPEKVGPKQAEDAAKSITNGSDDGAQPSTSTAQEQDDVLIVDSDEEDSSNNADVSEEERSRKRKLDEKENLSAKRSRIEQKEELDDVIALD
Procedure, shortened: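 HCT-116 cells exposed to compound across a concentration range for 4 h, then stained with anti-SUMO2/3 monoclonal antibody. Automated imaging scored the nuclear (inner) to cytoplasmic (outer) SUMO2/3 ratio. IC50 taken from the dose response.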

SUMO-activating enzyme [3] = target: T2, SUMO-activating enzyme; test: Inhibition of recombinant SAE (unknown origin) assessed as reduction in transfer of SUMO1 to UBC9 using SUMO1 as a substrate in presence of ATP at Km concentration by HTRF assay; format: protein-complex assay
Procedure, shortened: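 HTRF transthiolation assay measuring transfer of SUMO1 to UBC9, the E2 for SAE.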

SUMO-activating enzyme [4] = target: T2, SUMO-activating enzyme; test: Inhibition of SAE in human HCT116 cells assessed as redistribution of SUMO2/3 proteins from nucleus to cytosol preincubated for 2 hrs followed by compound washout and measured immediately by immunofluorescence assay; format: cell-based, HCT-116
Procedure, shortened: (§1)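 Washout format of the SUMO2/3 immunofluorescence assay in HCT116 cells. Cells were exposed to a range of concentrations for 2 h, then washed free of compound.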

SUMO-activating enzyme [5] = target: T2, SUMO-activating enzyme; test: Inhibition of SAE in human HCT116 cells assessed as redistribution of SUMO2/3 proteins from nucleus to cytosol preincubated for 2 hrs followed by compound washout and measured after 8 hrs by immunofluorescence assay; format: cell-based, HCT-116; procedure, shortened: as §1

Compound | pIC50 (NEDD8 activating enzyme) | pIC50 [1] | pIC50 (SUMO-activating enzyme [2]) | pIC50 (SUMO-activating enzyme [3]) | pIC50 (SUMO-activating enzyme [4]) | pIC50 (SUMO-activating enzyme [5])
NS(=O)(=O)OC[C@H]1C[C@@H](Nc2ncncc2C(=O)c2cc(Cc3cccc(Cl)c3)cs2)C[C@@H]1O | 7.19 | < 6.00 |  |  |  | 
NS(=O)(=O)OC[C@H]1C[C@@H](Nc2ncncc2C(=O)c2ccn(Cc3ccccc3)n2)[C@H](F)[C@@H]1O | 6.48 | < 6.00 | 6.29 | 8.42 |  | 
NS(=O)(=O)OC[C@H]1C[C@@H](Nc2ncncc2C(=O)c2cc(C3OCc4ccc(Cl)cc43)c(Cl)s2)C[C@@H]1O (some centres not stated) | < 6.00 | < 6.00 | 6.79 | 8.52 |  | 
NS(=O)(=O)OC[C@H]1C[C@@H](Nc2ncncc2C(=O)c2ccn(Cc3ccccc3)n2)[C@@H](O)[C@@H]1O | 6.13 | < 6.00 | 5.82 | 7.57 |  | 
NS(=O)(=O)OC[C@H]1C[C@@H](Nc2ncncc2C(=O)c2ccn(Cc3ccc(Cl)s3)n2)C[C@@H]1O | 6.45 | < 6.00 | 6.64 | 8.70 |  | 
NS(=O)(=O)OC[C@H]1C[C@@H](Nc2ncncc2C(=O)c2ccn(Cc3cccc(OC(F)(F)F)c3)n2)C[C@@H]1O | < 6.00 | < 6.00 | 7.11 | 8.68 |  | 
NS(=O)(=O)OC[C@H]1C[C@@H](Nc2ncncc2C(=O)c2cc(C3OCCc4c(Cl)cccc43)cs2)C[C@@H]1O (some centres not stated) | 6.58 | < 6.00 | 7.12 | 8.77 |  | 
CNC(c1cccc(Cl)c1)c1csc(C(=O)c2cncnc2N[C@@H]2C[C@H](COS(N)(=O)=O)[C@@H](O)C2)c1 (some centres not stated) | 6.02 | < 6.00 | 6.36 | 8.43 |  | 
CN1CCc2ccc(Cl)cc2C1c1csc(C(=O)c2cncnc2N[C@@H]2C[C@H](COS(N)(=O)=O)[C@@H](O)C2)c1 (some centres not stated) | < 6.00 | < 6.00 | 6.20 | 8.60 |  | 
NS(=O)(=O)OC[C@H]1C[C@@H](Nc2ncncc2C(=O)c2cc(C3NCc4ccc(Cl)cc43)cs2)C[C@@H]1O (some centres not stated) | < 6.00 | < 6.00 | 6.51 | 8.80 |  | 
Cc1sc(C(=O)c2cncnc2N[C@@H]2C[C@H](COS(N)(=O)=O)[C@@H](O)C2)cc1C1OCCc2cccnc21 (some centres not stated) | 6.29 | < 6.00 |  | 9.70 | 7.72 | 7.19
NS(=O)(=O)OC[C@H]1C[C@@H](Nc2ncncc2C(=O)c2ccn(Cc3ccc(Cl)cc3)n2)C[C@@H]1O | < 6.00 | < 6.00 | 5.73 | 8.29 |  | 
NS(=O)(=O)OC[C@H]1C[C@@H](Nc2ncncc2C(=O)c2ccn(Cc3cccc(Cl)n3)n2)C[C@@H]1O | 6.32 | < 6.00 | 7.18 | 9.00 |  | 
NS(=O)(=O)OC[C@H]1C[C@@H](Nc2ncncc2C(=O)c2ccn(CC3CCCCC3)n2)C[C@@H]1O | 6.56 | < 6.00 | 5.79 | 8.09 |  | 
Cc1sc(C(=O)c2cncnc2N[C@@H]2C[C@H](COS(N)(=O)=O)[C@@H](O)C2)cc1C1OCCc2ccc(Cl)cc21 (stereo in doubt; 47) | 7.06 |  | 5.41 | 7.96 |  | 
NS(=O)(=O)OC[C@H]1C[C@@H](Nc2ncncc2C(=O)c2ccn(Cc3ccccc3)n2)[C@@H](F)[C@@H]1O | 6.16 | 6.31 | 6.59 | 8.64 |  | 
NS(=O)(=O)OC[C@H]1C[C@@H](Nc2ncncc2C(=O)c2ccn(Cc3ccc(Cl)o3)n2)C[C@@H]1O | 6.36 | < 6.00 | 7.48 | 8.96 |  | 
NC(c1cccc(Cl)c1)c1csc(C(=O)c2cncnc2N[C@@H]2C[C@H](COS(N)(=O)=O)[C@@H](O)C2)c1 (stereo in doubt; 32) | 6.48 | < 6.00 | 5.99 | 8.82 |  | 
NS(=O)(=O)OC[C@H]1C[C@@H](Nc2ncncc2C(=O)c2ccn(-c3ccccc3)n2)C[C@@H]1O | 7.49 | 6.33 | < 6.00 | 7.17 |  | 
Cc1sc(C(=O)c2cncnc2N[C@@H]2C[C@H](COS(N)(=O)=O)[C@@H](O)C2)cc1[C@H]1NCCc2ccc(Cl)cc21 | 6.26 | < 6.00 | 6.40 | 7.52 |  | 
NS(=O)(=O)OC[C@H]1C[C@@H](Nc2ncncc2C(=O)c2ccn(Cc3ccccc3)n2)C(F)(F)[C@@H]1O | < 6.00 | < 6.00 | 6.60 | 8.41 |  | 
N#Cc1sc(C(=O)c2cncnc2N[C@@H]2C[C@H](COS(N)(=O)=O)[C@@H](O)C2)cc1Cc1cccc(Cl)c1 | < 6.00 | < 6.00 | 5.20 | 7.72 |  | 
CN(C)C(c1cccc(Cl)c1)c1csc(C(=O)c2cncnc2N[C@@H]2C[C@H](COS(N)(=O)=O)[C@@H](O)C2)c1 (some centres not stated) | < 6.00 | < 6.00 | 5.38 | 7.60 |  | 
NS(=O)(=O)OC[C@H]1C[C@@H](Nc2ncncc2C(=O)c2ccn(Cc3ccccc3Cl)n2)C[C@@H]1O | 6.67 | < 6.00 | 6.48 | 8.49 |  | 

Continued, in another order:

pIC50 (NEDD8 activating enzyme) | pIC50 [1] | Compound | pIC50 (SUMO-activating enzyme [2]) | pIC50 (SUMO-activating enzyme [3]) | pIC50 (SUMO-activating enzyme [4]) | pIC50 (SUMO-activating enzyme [5])
6.52 | < 6.00 | C#Cc1cccc(Cn2ccc(C(=O)c3cncnc3N[C@@H]3C[C@H](COS(N)(=O)=O)[C@@H](O)C3)n2)c1 | 7.66 | 8.96 |  | 
6.28 | < 6.00 | NS(=O)(=O)OC[C@H]1C[C@@H](Nc2ncncc2C(=O)c2csc(Cc3cccc(Br)c3)c2)C[C@@H]1O | 5.31 | 7.74 |  | 
6.45 | < 6.00 | NS(=O)(=O)OC[C@H]1C[C@@H](Nc2ncncc2C(=O)c2ccn(Cc3cccc(F)c3)n2)C[C@@H]1O | 6.29 | 8.54 |  | 
6.91 | < 6.00 | NS(=O)(=O)OC[C@H]1C[C@@H](Nc2ncncc2C(=O)c2cnn(Cc3ccccc3)c2)C[C@@H]1O | 5.53 | 8.20 |  | 
7.04 | < 6.00 | NS(=O)(=O)OC[C@H]1C[C@@H](Nc2ncncc2C(=O)c2cc(Cc3cccc(Br)c3)cs2)C[C@@H]1O |  |  |  | 
6.16 | < 6.00 | NS(=O)(=O)OC[C@H]1C[C@@H](Nc2ncncc2C(=O)c2ccn(Cc3cccc(C(F)(F)F)c3)n2)C[C@@H]1O | 7.41 | 8.96 |  | 
6.09 | < 6.00 | NS(=O)(=O)OC[C@@H]1C[C@@H](Nc2ncncc2C(=O)c2ccn(Cc3ccccc3)n2)C[C@@H]1O | < 6.00 | 7.66 |  | 
6.57 | < 6.00 | NS(=O)(=O)OC[C@H]1C[C@@H](Nc2ncncc2C(=O)c2ccc(Cc3cccc(Br)c3)o2)C[C@@H]1O |  |  |  | 
6.51 | < 6.00 | Cc1cccc(Cn2ccc(C(=O)c3cncnc3N[C@@H]3C[C@H](COS(N)(=O)=O)[C@@H](O)C3)n2)c1 | 7.54 | 8.77 |  | 
6.24 | < 6.00 | NS(=O)(=O)OC[C@H]1C[C@@H](Nc2ncncc2C(=O)c2ccn(Cc3cccc(Br)n3)n2)C[C@@H]1O | 7.31 | 9.15 |  | 
8.00 | < 6.00 | NS(=O)(=O)OC[C@H]1C[C@@H](Nc2ncncc2C(=O)c2ccn(Cc3cccc(Br)c3)c2)C[C@@H]1O | 7.85 | 9.22 |  | 
6.62 | < 6.00 | NS(=O)(=O)OC[C@H]1C[C@@H](Nc2ncncc2C(=O)c2ccn(Cc3cccc(Cl)c3)n2)C[C@@H]1O | 7.70 | 9.15 |  | 
7.64 | < 6.00 | NS(=O)(=O)OC[C@H]1C[C@@H](Nc2ncncc2C(=O)c2ccn(Cc3ccccc3)c2)C[C@@H]1O | 7.52 | 8.77 |  | 

— ChEMBL document CHEMBL4834402, “Discovery of TAK-981, a First-in-Class Inhibitor of SUMO-Activating Enzyme for the Treatment of Cancer” (J Med Chem, 2021)
